Data on 27 compounds can be found in ChEMBL document CHEMBL4007470, “Discovery of a 2'-fluoro-2'-C-methyl C-nucleotide HCV polymerase inhibitor and a phosphoramidate prodrug with favorable properties” (Bioorg Med Chem Lett, 2017).

In general, EC50 refers to the midpoint of the concentration-response curve. Higher therefore signals a less potent agent.

Bounds are passed on as bounds.

Assay [1] relates to Hepatitis C virus. Briefly: Antiviral activity against HCV genotype 1b infected in human HuH7 cells by luciferase reporter gene assay. Format: functional, cell-based, Hepacivirus hominis. Particulars: Hepatitis C virus, genotype 1b, Huh-7. In short, it runs like this: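 Luciferase-reporter genotype 1b subgenomic replicon in Huh-7 cells; EC50 is concentration giving 50% inhibition. Values are averages of at least three repeats.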
For orientation: A reporter such as luciferase makes a cellular process visible.

Assay [2] concerns Hepatitis C virus. Briefly: Antiviral activity against HCV genotype 1a infected in human HuH7 cells by luciferase reporter gene assay. The assay is classed as functional, cell-based, Hepacivirus hominis, subtype 1a. Particulars: Hepatitis C virus, subtype 1a, Huh-7.
For assay [3], the system named is Hepatitis C virus. The assay can be described thus: Antiviral activity against HCV genotype 4a infected in human HuH7 cells by luciferase reporter gene assay. Conditions: Hepatitis C virus, genotype 4a, Huh-7. Format: functional, cell-based, Hepacivirus hominis.

As for `CC(C)(C)COC(=O)C1(NP(=O)(OC[C@H]2O[C@@H](c3cnc4c(N)ncnn34)[C@](C)(F)[C@@H]2O)Oc2ccccc2)CCC1` (some centres undefined), the concentration for a half-maximal effect (EC50) with Hepatitis C virus [1] was over 88 µM; in the assay with Hepatitis C virus [2] it was 72.4 µM; in the assay on Hepatitis C virus [3] it was 77.8 µM.
The matching figures for `CCOC(=O)C1(NP(=O)(OC[C@H]2O[C@@H](c3cnc4c(N)ncnn34)[C@](C)(F)[C@@H]2O)Oc2ccccc2)CCCC1` (some centres undefined): 2 µM, 1 µM and 0.38 µM.
The matching figures for `CC[C@H](C)OC(=O)[C@@H](C)NP(=O)(OC[C@H]1O[C@@H](c2cnc3c(N)ncnn23)[C@](C)(F)[C@@H]1O)Oc1ccccc1` (some centres undefined): 7.3 µM, 7.9 µM and 2.1 µM.
The matching figures for `CC[C@@H](C)OC(=O)C1(NP(=O)(OC[C@H]2O[C@@H](c3cnc4c(N)ncnn34)[C@](C)(F)[C@@H]2O)Oc2ccccc2)CCC1` (some centres undefined): over 88 µM, 6.4 µM and 0.35 µM.
In the case of `CC[C@H](C)OC(=O)C(C)(C)NP(=O)(OC[C@H]1O[C@@H](c2cnc3c(N)ncnn23)[C@](C)(F)[C@@H]1O)Oc1ccccc1` (some centres undefined), the concentration for a half-maximal effect (EC50) in the assay on Hepatitis C virus [1] is over 88 µM; with Hepatitis C virus [2] it was 36 µM; in the assay with Hepatitis C virus [3], 3.6 µM.
On the same counts, the results for `CC(C)C[C@H](NP(=O)(OC[C@H]1O[C@@H](c2ccc3c(N)ncnn23)[C@](C)(F)[C@@H]1O)Oc1ccccc1)C(=O)OC(C)C` (some centres undefined) are 0.69 µM, 0.74 µM and 0.59 µM.
Turning to `CCOC(=O)CC[C@H](NP(=O)(OC[C@H]1O[C@@H](c2cnc3c(N)ncnn23)[C@](C)(F)[C@@H]1O)Oc1ccccc1)C(=O)OCC` (some centres undefined), the EC50 with Hepatitis C virus [1] amounted to 3.4 µM; in the assay with Hepatitis C virus [2], 1.2 µM; in the assay on Hepatitis C virus [3], 0.83 µM.
With `CC(C)(C)COC(=O)C(C)(C)NP(=O)(OC[C@H]1O[C@@H](c2cnc3c(N)ncnn23)[C@](C)(F)[C@@H]1O)Oc1ccccc1` (some centres undefined), the half-maximal effective concentration (EC50) with Hepatitis C virus [1] was determined as 20.3 µM; in the assay on Hepatitis C virus [2], 6.2 µM; with Hepatitis C virus [3] it was 4.3 µM.
Consider `CC[C@@H](C)OC(=O)[C@H](C)NP(=O)(OC[C@H]1O[C@@H](c2cnc3c(N)ncnn23)[C@](C)(F)[C@@H]1O)Oc1ccccc1` (some centres undefined), for which the EC50 was 0.56 µM with Hepatitis C virus [1], 0.53 µM in the assay with Hepatitis C virus [2] and 0.37 µM in the assay with Hepatitis C virus [3].
The matching figures for `COCCOC(=O)C(C)(C)NP(=O)(OC[C@H]1O[C@@H](c2cnc3c(N)ncnn23)[C@](C)(F)[C@@H]1O)Oc1ccccc1` (some centres undefined): 6.2 µM, 4.3 µM and 0.82 µM.
The matching figures for `CCOC(=O)[C@@H](NP(=O)(OC[C@H]1O[C@@H](c2cnc3c(N)ncnn23)[C@](C)(F)[C@@H]1O)Oc1ccccc1)C(C)C` (some centres undefined): 37.6 µM, 35.2 µM and 11.2 µM.
On the same counts, the results for `CCOC(=O)C[C@H](NP(=O)(OC[C@H]1O[C@@H](c2cnc3c(N)ncnn23)[C@](C)(F)[C@@H]1O)Oc1ccccc1)C(=O)OCC` (some centres undefined) are 8.6 µM, 3.3 µM and 2.3 µM.
Turning to `CC(C)OC(=O)[C@@H](NP(=O)(OC[C@H]1O[C@@H](c2cnc3c(N)ncnn23)[C@](C)(F)[C@@H]1O)Oc1ccccc1)C(C)C` (some centres undefined), the half-maximal effective concentration (EC50) in the assay on Hepatitis C virus [1], with Hepatitis C virus [2] and in the assay with Hepatitis C virus [3] was over 88 µM in each case.
In the case of `CCOC(=O)[C@H](Cc1ccccc1)NP(=O)(OC[C@H]1O[C@@H](c2cnc3c(N)ncnn23)[C@](C)(F)[C@@H]1O)Oc1ccccc1` (some centres undefined), the 50% effective concentration (EC50) in the assay on Hepatitis C virus [1] is 2.2 µM; in the assay with Hepatitis C virus [2], 1.7 µM.
On the same counts, the results for `CC(C)OC(=O)C1(NP(=O)(OC[C@H]2O[C@@H](c3cnc4c(N)ncnn34)[C@](C)(F)[C@@H]2O)Oc2ccccc2)CCCCC1` (some centres undefined) are 83.7 µM and 68.3 µM.
In the case of `CC(C)OC(=O)C1(NP(=O)(OC[C@H]2O[C@@H](c3cnc4c(N)ncnn34)[C@](C)(F)[C@@H]2O)Oc2ccccc2)CCOCC1` (some centres undefined), the EC50 with Hepatitis C virus [1] was determined as 29.1 µM; in the assay with Hepatitis C virus [2], 14.4 µM; in the assay with Hepatitis C virus [3] it was 7 µM.
The matching figures for `CCC[C@H](NP(=O)(OC[C@H]1O[C@@H](c2cnc3c(N)ncnn23)[C@](C)(F)[C@@H]1O)Oc1ccccc1)C(=O)OCC` (some centres undefined): 0.65 µM, 0.39 µM and 0.27 µM.
The matching figures for `CCOC(=O)[C@@H](NP(=O)(OC[C@H]1O[C@@H](c2cnc3c(N)ncnn23)[C@](C)(F)[C@@H]1O)Oc1ccccc1)C(C)(C)C` (some centres undefined): over 88 µM, over 88 µM and over 88 µM.
In the case of `CC[C@@H](C)OC(=O)[C@@H](C)NP(=O)(OC[C@H]1O[C@@H](c2cnc3c(N)ncnn23)[C@](C)(F)[C@@H]1O)Oc1ccccc1` (some centres undefined), the EC50 with Hepatitis C virus [1], in the assay with Hepatitis C virus [2] and in the assay with Hepatitis C virus [3] was over 88 µM each time.
For `CC[C@@H](C)OC(=O)C(C)(C)NP(=O)(OC[C@H]1O[C@@H](c2cnc3c(N)ncnn23)[C@](C)(F)[C@@H]1O)Oc1ccccc1` (some centres undefined), the EC50 was over 88 µM in the assay with Hepatitis C virus [1], 28.7 µM in the assay on Hepatitis C virus [2] and 1.1 µM in the assay with Hepatitis C virus [3].
On the same counts, the results for `CCOC(=O)[C@H](CCCCN)NP(=O)(OC[C@H]1O[C@@H](c2cnc3c(N)ncnn23)[C@](C)(F)[C@@H]1O)Oc1ccccc1` (some centres undefined) are over 88 µM, over 88 µM and 62.5 µM.
On the same counts, the results for `COCCOC(=O)C1(NP(=O)(OC[C@H]2O[C@@H](c3cnc4c(N)ncnn34)[C@](C)(F)[C@@H]2O)Oc2ccccc2)CCC1` (some centres undefined) are 6.1 µM, 3.4 µM and 1.5 µM.
On the same counts, the results for `CC[C@H](C)OC(=O)[C@H](C)NP(=O)(OC[C@H]1O[C@@H](c2cnc3c(N)ncnn23)[C@](C)(F)[C@@H]1O)Oc1ccccc1` (some centres undefined) are 0.67 µM, 0.81 µM and 0.46 µM.
Take `CC(C)OC(=O)C1(NP(=O)(OC[C@H]2O[C@@H](c3cnc4c(N)ncnn34)[C@](C)(F)[C@@H]2O)Oc2ccccc2)CCCC1` (some centres undefined): the EC50 in the assay on Hepatitis C virus [1] was 51.6 µM; with Hepatitis C virus [2] it was 11.3 µM; in the assay on Hepatitis C virus [3] it was 3.9 µM.
On the same counts, the results for `CCOC(=O)[C@H](CCCCNC(C)=O)NP(=O)(OC[C@H]1O[C@@H](c2cnc3c(N)ncnn23)[C@](C)(F)[C@@H]1O)Oc1ccccc1` (some centres undefined) are over 88 µM, 60.5 µM and 86.2 µM.
On the same counts, the results for `CC[C@H](NP(=O)(OC[C@H]1O[C@@H](c2cnc3c(N)ncnn23)[C@](C)(F)[C@@H]1O)Oc1ccccc1)C(=O)OC(C)C` (some centres undefined) are 5.6 µM, 2.6 µM and 2 µM.
Take `CC[C@H](C)OC(=O)C1(NP(=O)(OC[C@H]2O[C@@H](c3cnc4c(N)ncnn34)[C@](C)(F)[C@@H]2O)Oc2ccccc2)CCC1` (some centres undefined): the concentration for a half-maximal effect (EC50) with Hepatitis C virus [1] amounted to 16.1 µM; in the assay with Hepatitis C virus [2] it was 18.8 µM; in the assay on Hepatitis C virus [3], 2.1 µM.
